In ChEMBL document CHEMBL2331413, “Novel in vivo active anti-malarials based on a hydroxy-ethyl-amine scaffold” (Bioorg Med Chem Lett, 2013):
pIC50: −log10 of the molar value. Activity calls are given as the source filed them. The calls are words filed in the database; no cut-off is given here.

Tests used:
[1] = Metabolic stability in mouse liver microsomes; type: ADME, Microsome; settings: read-out: Stability
Summary of the method: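 In vitro metabolic stability was measured with a mouse liver microsomal preparation and expressed as intrinsic clearance in µl/(min mg).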

Plasmodium berghei [2] = experiment: Antimalarial activity against GFP-transfected Plasmodium berghei ANKA in mouse blood assessed as inhibition of schizont maturation compound incubated for 16 hrs followed by 8 hrs of [3H]hypoxanthine incorporation; type: functional, organism-based
Plasmodium falciparum [3] = experiment: Antimalarial activity against chloroquine-sensitive Plasmodium falciparum NF54 infected in RBC after 48 hrs by [3H]hypoxanthine incorporation assay in presence of 0.5 % albumax; type: functional, organism-based
Plasmodium falciparum [4] = experiment: Antimalarial activity against chloroquine-sensitive Plasmodium falciparum NF54 infected in RBC after 24 hrs by [3H]hypoxanthine incorporation assay in presence of 0.5 % albumax; type: functional, organism-based
Plasmodium falciparum [5] = experiment: Antimalarial activity against chloroquine-sensitive Plasmodium falciparum NF54 infected in RBC after 72 hrs by [3H]hypoxanthine incorporation assay in presence of 0.5 % albumax; type: functional, organism-based
Plasmodium falciparum [6] = experiment: Antimalarial activity against chloroquine-sensitive Plasmodium falciparum NF54 infected in RBC after 72 hrs by [3H]hypoxanthine incorporation assay in presence of 50 % serum; type: functional, organism-based
Plasmodium falciparum [7] = experiment: Antimalarial activity against chloroquine-resistant Plasmodium falciparum K1 infected in RBC by [3H]hypoxanthine incorporation assay in presence of 0.5 % albumax; type: functional, organism-based
Plasmodium falciparum [8] = experiment: Antimalarial activity against chloroquine-resistant Plasmodium falciparum K1 infected in RBC by [3H]hypoxanthine incorporation assay in presence of 50 % serum; type: functional, organism-based
Plasmodium berghei [9] = experiment: Antimalarial activity against GFP-transfected Plasmodium berghei ANKA in mouse blood assessed as inhibition of schizont maturation after 72 hrs by [3H]hypoxanthine incorporation assay; type: functional, organism-based
Plasmodium berghei [10] = experiment: Antimalarial activity against GFP-transfected Plasmodium berghei ANKA in mouse blood assessed as inhibition of schizont maturation after 48 hrs by [3H]hypoxanthine incorporation assay relative to control; type: functional, organism-based
Plasmodium berghei [11] = experiment: Antimalarial activity against GFP-transfected Plasmodium berghei ANKA infected in mouse assessed as increase in host survival time at 100 mg/kg, po administered as single dose […]; type: functional
Summary of the method: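 P. berghei-infected mouse model; a single oral dose of 100 mg/kg. Parasitemia was expressed relative to untreated control animals. Mean survival time in days was compared with that of untreated mice.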

Plasmodium berghei [12] = experiment: Antimalarial activity against GFP-transfected Plasmodium berghei ANKA infected in mouse assessed as reduction in parasitemia at 100 mg/kg, po administered as single dose measured after 72 hrs by flow cytometry; type: functional; design: scale not given: the % may be the effect or the level left

Row | pIC50 (Plasmodium berghei [2]) | SMILES | microsomal CLint [1] [µL/min/mg] | pIC50 (Plasmodium falciparum [3]) | pIC50 (Plasmodium falciparum [4]) | pIC50 (Plasmodium falciparum [5]) | pIC50 (Plasmodium falciparum [6]) | pIC50 (Plasmodium falciparum [7]) | pIC50 (Plasmodium falciparum [8]) | Activity (Plasmodium berghei [9]) | Activity (Plasmodium berghei [10]) | Survival (Plasmodium berghei [11]) [days] | Activity (Plasmodium berghei [12]) [%]
1 | 6.84 | CCCN(CCC)Cc1cc(C2CCC(NC[C@@H](O)[C@H](Cc3ccccc3)NC(=O)c3ccc(N4CCN(C)CC4)cc3)CC2)ccc1O (some centres not stated) | 74 | 7.72 | 7.70 | 7.72 | – | – | – | – | – | – | –
2 | < 6.30 | C[C@@H](NC[C@@H](O)[C@H](Cc1ccccc1)NC(=O)c1ccc(C(=O)N2CCCCC2)cc1)c1ccccc1 | 860 | – | < 6.30 | 9.05 | 8.89 | – | – | – | – | – | –
3 | – | C[C@@H](NC[C@@H](O)[C@H](Cc1ccccc1)NC(=O)c1cccc(S(=O)(=O)N2CCN(C)CC2)c1)c1ccccc1 | 908 | – | – | 7.01 | 6.86 | – | – | – | – | – | –
4 | – | C[C@@H](NC[C@@H](O)[C@H](Cc1ccccc1)NC(=O)c1ccc(N(C)C2CCN(C)CC2)cc1)c1ccccc1 | 71 | > 8.11 | < 6.30 | 8.36 | 7.85 | 8.15 | – | – | – | – | –
5 | < 6.30 | CCCN(CCC)C(=O)c1ccc(C(=O)N[C@@H](Cc2ccccc2)[C@H](O)CN[C@H](C)c2ccccc2)cc1 | > 1250 | – | < 6.30 | 8.80 | 8.19 | – | – | – | – | – | –
6 | – | CCN(CC)Cc1cc(Nc2ccc(C(=O)N[C@@H](Cc3ccccc3)[C@H](O)CNC3CCCC3)cc2)ccc1O | – | – | – | 7.11 | 7.29 | 7.27 | 7.36 | – | – | – | –
7 | < 6.30 | C[C@@H](NC[C@@H](O)[C@H](Cc1ccccc1)NC(=O)c1cccc(O)c1CN1CCCCC1)c1ccccc1 | – | > 8.11 | 6.63 | 8.31 | 8.23 | – | – | – | – | – | –
8 | – | C[C@@H](NC[C@@H](O)[C@H](Cc1ccccc1)NC(=O)c1ccc(NC2CCN(C)CC2)cc1)c1ccccc1 | 76 | > 8.11 | < 6.30 | 8.40 | 7.92 | 8.15 | 7.80 | – | – | – | –
9 | – | CCCN(CCC)Cc1cc(Nc2ccc(C(=O)N[C@@H](Cc3ccccc3)[C@H](O)CN[C@H](C)c3ccccc3)cc2)ccc1O | – | 7.96 | 7.11 | 8.03 | 7.89 | 7.96 | > 8.11 | – | – | – | –
10 | – | CN1CCN(c2ccc(C(=O)N[C@@H](Cc3ccccc3)[C@H](O)CNCc3ccc(O)c(CN4CCCCC4)c3)cc2)CC1 | – | 6.99 | 6.80 | 6.92 | 7.24 | 7.44 | 7.55 | – | – | – | –
11 | – | CCN(CC)Cc1cc(Nc2cccc(C(=O)N[C@@H](Cc3ccccc3)[C@H](O)CNC3CCCC3)c2)ccc1O | – | – | – | 7.64 | 7.17 | 7.52 | 6.90 | – | – | – | –
12 | – | C[C@@H](NC[C@@H](O)[C@H](Cc1ccccc1)NC(=O)c1ccc(Nc2ccc(O)c(CN3CCCC3)c2)cc1)c1ccccc1 | – | > 8.11 | 6.76 | 7.77 | 8.31 | > 8.11 | > 8.11 | – | – | – | –
13 | – | C[C@@H](NC[C@@H](O)[C@H](Cc1ccccc1)NC(=O)c1ccc(CN2CCCCC2)c(O)c1)c1ccccc1 | – | – | – | 8.31 | 8.23 | > 8.11 | 8.11 | – | – | – | –
14 | – | CCCN(CCC)C(=O)c1cccc(C(=O)N[C@@H](Cc2ccccc2)[C@H](O)CNC2CCCC2)c1 | – | – | – | 8.15 | – | 7.92 | 7.44 | – | – | – | –
15 | < 6.30 | CCCN(CCC)C(=O)c1cccc(C(=O)N[C@@H](Cc2ccccc2)[C@H](O)CN[C@H](C)c2ccccc2)c1 | > 1250 | > 8.51 | < 6.30 | 8.70 | 8.00 | – | – | – | – | – | –
16 | – | CCCN(CCC)Cc1cc(CNC[C@@H](O)[C@H](Cc2ccccc2)NC(=O)c2ccc(Nc3ccnc(C)c3)cc2)ccc1O | – | – | – | 6.80 | 7.10 | 6.83 | 7.03 | – | – | – | –
17 | < 6.30 | C[C@@H](NC[C@@H](O)[C@H](Cc1ccccc1)NC(=O)c1ccc(C(=O)N2CCN(C)CC2)cc1)c1ccccc1 | 75 | – | < 6.30 | 9.22 | > 9.22 | – | – | – | – | – | –
18 | < 6.30 | CCCN(CCC)Cc1cc(C(=O)N[C@@H](Cc2ccccc2)[C@H](O)CN[C@H](C)c2ccccc2)ccc1O | – | 7.08 | 6.82 | 6.93 | 6.48 | – | – | – | – | – | –
19 | 6.76 | C[C@@H](NC[C@@H](O)[C@H](Cc1ccccc1)NC(=O)c1ccc(Nc2ccc(CN3CCCCC3)c(O)c2)cc1)c1ccccc1 | 415 | > 8.11 | 7.60 | 8.44 | 8.48 | – | – | – | – | – | –

Row | SMILES | pIC50 (Plasmodium berghei [2]) | microsomal CLint [1] [µL/min/mg] | pIC50 (Plasmodium falciparum [3]) | pIC50 (Plasmodium falciparum [4]) | pIC50 (Plasmodium falciparum [5]) | pIC50 (Plasmodium falciparum [6]) | pIC50 (Plasmodium falciparum [7]) | pIC50 (Plasmodium falciparum [8]) | Activity (Plasmodium berghei [9]) | Activity (Plasmodium berghei [10]) | Survival (Plasmodium berghei [11]) [days] | Activity (Plasmodium berghei [12]) [%]
20 | Cc1cc(Nc2ccc(C(=O)N[C@@H](Cc3ccccc3)[C@H](O)CN[C@H](C)c3ccccc3)cc2)cc(C)n1 | 6.48 | – | 7.96 | 6.70 | 8.06 | 7.64 | 8.05 | 7.70 | Active | Active | – | –
21 | CCCN(CCC)Cc1cc(CNC[C@@H](O)[C@H](Cc2ccccc2)NC(=O)c2ccc(N3CCN(C)CC3)cc2)ccc1O | 6.85 | 90 | 7.30 | 7.16 | 7.19 | 7.38 | 7.89 | 8.02 | – | – | 7 | 87
22 | C[C@@H](NC[C@@H](O)[C@H](Cc1ccccc1)NC(=O)c1ccc(N(C)c2ccncc2)cc1)c1ccccc1 | < 6.30 | 180 | 7.57 | 6.60 | 7.68 | 7.46 | 7.42 | 7.38 | Active | Active | – | –
23 | C[C@@H](NC[C@@H](O)[C@H](Cc1ccccc1)NC(=O)c1ccc(Nc2ccncc2)cc1)c1ccccc1 | 6.51 | 112 | 7.59 | 6.77 | 7.70 | 7.44 | 7.57 | 7.32 | Active | Active | – | –
24 | Cc1cc(Nc2ccc(C(=O)N[C@@H](Cc3ccccc3)[C@H](O)CN[C@H](C)c3ccccc3)cc2)ccn1 | 6.64 | 69 | – | 6.76 | 8.01 | 7.54 | 7.80 | 7.59 | Active | Active | 3 | 33
25 | C[C@@H](NC[C@@H](O)[C@H](Cc1ccccc1)NC(=O)c1ccc(N2CCN(C)CC2)cc1)c1ccccc1 | < 6.30 | 80 | – | < 6.30 | 8.06 | 8.07 | 7.72 | 7.49 | – | – | – | –
